Screening data from PubChem.
PGC1a acetyl up – compounds raising PGC1a acetylation signal, primary screen, PGC1a modulator project, cell-based, U2OS, AlphaScreen, signal-increasing mode | activation, % at 15.6 µM | overnight | 350,000 tested, 0.21% active | AID 651723, 2012;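 active means every replicate reaching activation of at least 50%, whatever the mean replicate activation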;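 further: hits raise the AlphaScreen acetylation signal above neutral controls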
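System – flag-PGC1a/GCN5 U2OS cells · Quantity – 7000 U2OS cells per well · Signal – AlphaScreen proximity luminescence, anti-acetyl-lysine antibody · Schedule – overnight compound treatment, 37 °C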
Numbers without * were called inactive. A selection follows.

Screening Nc1nnc(SCC(=O)NC2CCCCC2)n1-c1ccccc1 returned PGC1a acetyl up 62*.
For CCOC(=O)c1c(NC(=O)c2c(Br)cnn2CC)sc(C)c1C the results were PGC1a acetyl up 83*.
Screening Cc1cc(S(=O)(=O)c2ccc([N+](=O)[O-])cn2)ccc1Br returned PGC1a acetyl up 135*.
O=C(CN1CCOCC1)N[C@H]1CC[C@H](CCNC(=O)Nc2cc(F)ccc2F)O[C@H]1CO was read as PGC1a acetyl up -53.
`COc1ccc(CCCNC(=O)C2(C)Cc3c(-c4ccc5c(c4)OCO5)ccnc3O2)cc1` (stereo unspecified) gave PGC1a acetyl up 54*.
For CC(=O)Cc1nsc(NC(=O)c2cccc(F)c2)n1 the results were PGC1a acetyl up -44.
Screening CC(C)(C)c1ccc(CCC2OCC(C[N+]3(C)CCOCC3)O2)cc1 (stereo unspecified) returned PGC1a acetyl up -73.
Cc1ccc(NC2=C([N+](=O)[O-])CS(=O)(=O)C2)cc1 was read as PGC1a acetyl up 218*.
`N/C(=N\OC(=O)CCCOc1ccccc1)c1ccc([N+](=O)[O-])cc1` gave PGC1a acetyl up -90.
CC(C)C#Cc1cnc2c(c1)C(=O)N([C@H](C)CO)C[C@H](C)[C@H](CN(C)C(=O)CN1CCOCC1)O2 was read as PGC1a acetyl up -58.
Screening COc1ccc(-c2ccc(/C=N/NC(=O)Cc3nnc(N)s3)o2)cc1Cl returned PGC1a acetyl up -57.
`CN(C)/C=N/c1nc2nccc(-c3ccccn3)n2n1` gave PGC1a acetyl up -47.
Screening CC(=O)c1cccc(-c2ccnc3c2CC(C(=O)NCC2CC2)O3)c1 (stereo unspecified) returned PGC1a acetyl up 58*.
For O=C(NN=C1c2ccccc2-c2ccccc21)c1ccccc1Br the results were PGC1a acetyl up -66.
CCN(CC)CCNc1nc(-c2ccc(OC)cc2)c(-c2ccc(OC)cc2)s1 was read as PGC1a acetyl up -45.
Screening COc1cccc(N(C(=O)CCl)C(C(=O)NCCc2ccccc2)c2cccs2)c1 (stereo unspecified) returned PGC1a acetyl up -29.
`C[C@H](CO)N1C[C@H](C)[C@H](CN(C)C(=O)NC2CCCCC2)Oc2cc(C#Cc3ccc(F)cc3)ccc2S1(=O)=O` gave PGC1a acetyl up -55.
Screening COc1cccc(C(=O)Nn2cnnc2)c1OC returned PGC1a acetyl up -75.
For Cc1ccccc1NC(=O)Nc1ccccc1Br the results were PGC1a acetyl up -46.
Screening CCCCN=C1NC(=O)C(CC(=O)Nc2ccc(Cl)cc2)S1 (stereo unspecified) returned PGC1a acetyl up 171*.
For CCSc1ccccc1C(=O)NCCCn1ccnc1 the results were PGC1a acetyl up -95.
Cc1ccc(Nc2nc(-c3c(C)nc4ccccn34)cs2)cc1 was read as PGC1a acetyl up 121*.
`c1ccc(-c2cc(-c3ccccc3)n3ncnc3n2)cc1` gave PGC1a acetyl up -45.
For COc1ccc(S(=O)(=O)N[C@H]2CC[C@@H](CCNC(=O)c3ccccc3F)O[C@@H]2CO)cc1 the results were PGC1a acetyl up -52.
For COc1ccccc1NC(=O)CCC(=O)Nc1ccccc1OC the results were PGC1a acetyl up 54*.
For O=C(NCc1ccco1)c1ccc(Cn2c(=O)c3ccccc3n(Cc3ccc(Cl)cc3)c2=O)cc1 the results were PGC1a acetyl up 88*.
CC(C)(C)C(=O)Nc1sc2c(c1-c1nc3ccccc3[nH]1)CCCC2 was read as PGC1a acetyl up 65*.
Cc1ccc(NC(=O)C2C(c3ccccc3)C2(Cl)Cl)c(C)c1 (stereo unspecified) was read as PGC1a acetyl up -71.
Screening C=C1C(=O)[C@]23C[C@H]1CCC2[C@@]1(C)C(C[C@@H]3O)[C@](C)(C(=O)OC)CC[C@@H]1O (stereo partly specified) returned PGC1a acetyl up -92.
For CCOC(=O)C1CCN(C(=O)CSc2ccc(Br)cc2)CC1 the results were PGC1a acetyl up -40.
For OC[C@H]1[C@@H](c2ccc(C#CC3CCCC3)cc2)[C@@H]2CN(CCC(F)(F)F)CCCCN12 the results were PGC1a acetyl up 60*.
Screening Cc1noc(C)c1NC(=O)N(C)C[C@@H]1Oc2c(NS(=O)(=O)c3cn(C)cn3)cccc2C(=O)N([C@@H](C)CO)C[C@@H]1C returned PGC1a acetyl up -54.
Screening C[C@@H]1CN([C@H](C)CO)S(=O)(=O)c2ccc(C#CC3CCCC3)cc2O[C@H]1CN(C)C returned PGC1a acetyl up 52*.
`CC(C)C[C@H]1CNC(=S)N1CC1CCCN1C[C@H](Cc1ccccc1)N1C[C@H](Cc2ccc(O)cc2)N(CC2CCCCCC2)C1=S` (stereo partly specified) gave PGC1a acetyl up -51.
`O=C(O)CC1S/C(=N/N=C/c2ccc(Br)cc2)N(c2ccccc2)C1=O` (stereo unspecified) gave PGC1a acetyl up -75.
C[C@H](CO)N1C[C@H](C)[C@H](CN(C)S(=O)(=O)c2ccccc2C#N)OCc2cnnn2CCCC1=O was read as PGC1a acetyl up -41.
`CS(=O)c1nc(-c2ccc(Br)cc2)cc(-c2ccccc2)c1C#N` (stereo unspecified) gave PGC1a acetyl up -91.
COC(=O)c1ccc(OC)c(OC2CCCC2)c1 was read as PGC1a acetyl up -89.
